{
  "source": "ChEMBL document CHEMBL1156295",
  "about": "“In vitro and in vivo photocytotoxicity of boron dipyrromethene derivatives for photodynamic therapy” (J Med Chem, 2010)",
  "key": {"HSC-2 [1]": {"system": "HSC-2", "assay": "Induction of apoptosis in human HSC2 cells irradiated with 4.1 J/cm^2 broad spectrum light assessed as viable cells at 0.5 uM after 16 hrs of irradiation by annexin V-FITC staining", "type": "functional", "conditions": "HSC-2, light or radiation study, read-out: Activity; call rule not given here", "how_it_was_run": "(§1)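 HSC-2 cells at 50% confluency in dishes, treated 2 h, then irradiated (4.1 J/cm2 broad spectrum) or kept dark. At intervals, floating and trypsinized cells pooled, washed in cold PBS, resuspended at 1 × 10^6 cells/mL in binding buffer. Stained 15 min in the dark at room temperature with annexin V-FITC and propidium iodide. 1 × 10^4 cells read by flow cytometry (FL1, FL3).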"}, "HSC-2 [2]": {"system": "HSC-2", "assay": "Cell cycle arrest in human HSC2 cells in dark assessed as accumulation at sub-G1 phase at 0.25 uM after 12 hrs by flow cytometry relative to control", "type": "functional", "how_it_was_run": "(§2)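 HSC-2 cells given compound for 2 h, then irradiated with broad-spectrum light (or kept dark). Floating plus trypsinized adherent cells collected at set times after irradiation. Fixed in 70% ice-cold ethanol overnight at 4 °C, then stained 30 min with 20 μg/mL RNase A and 1 μM SYTOX Green. 1 × 10^4 cells read by flow cytometry (488 nm laser, FL1 530/30).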"}, "HSC-2 [3]": {"system": "HSC-2", "assay": "Induction of apoptosis in human HSC2 cells irradiated with 4.1 J/cm^2 broad spectrum light assessed as viable cells at 0.5 uM after 12 hrs of irradiation by annexin V-FITC staining", "type": "functional", "conditions": "HSC-2, light or radiation study, read-out: Activity", "how_it_was_run": "as §1"}, "HL-60 [4]": {"system": "HL-60", "assay": "Phototoxicity against human HL60 cells irradiated with 4.1 J/cm^2 broad spectrum light treated 2 hrs before irradiation measured after 24 hrs by MTT assay", "type": "functional, cell-based", "conditions": "HL-60, light or radiation study", "how_it_was_run": "(§3)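 HL60 at 15000 cells/well; HSC-2 and HK1 at 3000 cells/well, adhered overnight; phenol-red-free medium with 10% FBS. Compound tested at 0.001–100.0 μM from DMSO stock; controls 0.01% DMSO. After 2 h, irradiated with broad-spectrum light at 6.8 mW/cm2, or dark. After 24 h, MTT 4 h at 37 °C, formazan in DMSO, A570. Three determinations, mean ± SD.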"}, "HL-60 [5]": {"system": "HL-60", "assay": "Cytotoxicity against human HL60 cells after 24 hrs by MTT assay", "type": "functional, cell-based", "conditions": "HL-60, 24 h", "how_it_was_run": "as §3"}, "HSC-2 [6]": {"system": "HSC-2", "assay": "Cell cycle arrest in human HSC2 cells irradiated with 4.1 J/cm^2 broad spectrum light assessed as accumulation at G2/M phase at 0.25 uM after 12 hrs by flow cytometry relative to control", "type": "functional", "how_it_was_run": "as §2"}, "HSC-2 [7]": {"system": "HSC-2", "assay": "Induction of apoptosis in human HSC2 cells irradiated with 4.1 J/cm^2 broad spectrum light assessed as viable cells at 0.5 uM after 4 hrs of irradiation by annexin V-FITC staining", "type": "functional", "conditions": "HSC-2, light or radiation study, read-out: Activity", "how_it_was_run": "as §1"}, "HSC-2 [8]": {"system": "HSC-2", "assay": "Induction of apoptosis in human HSC2 cells in dark assessed as apoptotic cells at 0.5 uM after 24 hrs by annexin V-FITC staining", "type": "functional", "how_it_was_run": "as §1"}, "HSC-2 [9]": {"system": "HSC-2", "assay": "Cytotoxicity against human HSC2 cells after 24 hrs by MTT assay", "type": "functional, cell-based", "conditions": "HSC-2, 24 h", "how_it_was_run": "as §3"}, "HSC-2 [10]": {"system": "HSC-2", "assay": "Cell cycle arrest in human HSC2 cells irradiated with 4.1 J/cm^2 broad spectrum light assessed as accumulation at G1 phase at 0.25 uM after 12 hrs by flow cytometry relative to control", "type": "functional", "how_it_was_run": "as §2"}, "HSC-2 [11]": {"system": "HSC-2", "assay": "Induction of apoptosis in human HSC2 cells in dark assessed as viable cells at 0.5 uM after 4 hrs of irradiation by annexin V-FITC staining", "type": "functional", "conditions": "HSC-2, light or radiation study, read-out: Activity", "how_it_was_run": "as §1"}, "HSC-2 [12]": {"system": "HSC-2", "assay": "Cell cycle arrest in human HSC2 cells irradiated with 4.1 J/cm^2 broad spectrum light assessed as accumulation at sub-G1 phase at 0.25 uM after 6 hrs by flow cytometry relative to control", "type": "functional", "how_it_was_run": "as §2"}, "HSC-2 [13]": {"system": "HSC-2", "assay": "Cell cycle arrest in human HSC2 cells irradiated with 4.1 J/cm^2 broad spectrum light assessed as accumulation at G2/M phase at 0.25 uM after 6 hrs by flow cytometry relative to control", "type": "functional", "how_it_was_run": "as §2"}, "[14]": {"assay": "Cellular uptake in human HSC2 cells assessed as intracellular localization in to endoplasmic reticulum labeled with ER-tracker blue-white DPX dye at 100 nM by spinning disk confocal microscopy", "type": "ADME, cell-based", "conditions": "hsc-2, 0.1 µM", "how_it_was_run": "(§4)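 HSC-2 cells grown on glass coverslips, co-incubated at room temperature for 15–30 min with compound plus probe: ER-Tracker 100 nM, LysoTracker 500 nM or Rh123 100 nM. Rinsed in PBS. XY sections at 0.2 μm imaged; excitation 330–385 nm for ER/Lyso probes, 460–490 nm for Rh123, 520–550 nm for photosensitizer.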"}, "HSC-2 [15]": {"system": "HSC-2", "assay": "Induction of apoptosis in human HSC2 cells irradiated with 4.1 J/cm^2 broad spectrum light assessed as apoptotic cells at 0.5 uM after 16 hrs of irradiation by annexin V-FITC staining", "type": "functional", "how_it_was_run": "as §1"}, "HSC-2 [16]": {"system": "HSC-2", "assay": "Cell cycle arrest in human HSC2 cells irradiated with 4.1 J/cm^2 broad spectrum light assessed as accumulation at sub-G1 phase at 0.25 uM after 12 hrs by flow cytometry relative to control", "type": "functional", "how_it_was_run": "as §2"}, "HSC-2 [17]": {"system": "HSC-2", "assay": "Induction of apoptosis in human HSC2 cells irradiated with 4.1 J/cm^2 broad spectrum light assessed as viable cells at 0.5 uM after 24 hrs of irradiation by annexin V-FITC staining", "type": "functional", "conditions": "HSC-2, light or radiation study, read-out: Activity", "how_it_was_run": "as §1"}, "HSC-2 [18]": {"system": "HSC-2", "assay": "Cell cycle arrest in human HSC2 cells irradiated with 4.1 J/cm^2 broad spectrum light assessed as accumulation at sub-G1 phase at 0.25 uM after 2 hrs by flow cytometry relative to control", "type": "functional", "how_it_was_run": "as §2"}, "HSC-2 [19]": {"system": "HSC-2", "assay": "Cell cycle arrest in human HSC2 cells irradiated with 4.1 J/cm^2 broad spectrum light assessed as accumulation at G1 phase at 0.25 uM after 2 hrs by flow cytometry relative to control", "type": "functional", "how_it_was_run": "as §2"}, "[20]": {"assay": "Cellular uptake in human HSC2 cells assessed as intracellular localization in to mitochondria labeled with rhodamine 123 dye at 100 nM by spinning disk confocal microscopy", "type": "ADME", "conditions": "hsc-2, 0.1 µM", "how_it_was_run": "as §4"}, "HSC-2 [21]": {"system": "HSC-2", "assay": "Cell cycle arrest in human HSC2 cells in dark assessed as accumulation at G1 phase at 0.25 uM after 12 hrs by flow cytometry relative to control", "type": "functional", "how_it_was_run": "as §2"}, "[22]": {"assay": "Cellular uptake in human HSC2 cells assessed as intracellular localization in to lysosome labeled with lyso-tracker DND22 dye at 100 nM by spinning disk confocal microscopy", "type": "ADME, cell-based", "conditions": "hsc-2, 0.1 µM", "how_it_was_run": "as §4"}, "HSC-2 [23]": {"system": "HSC-2", "assay": "Induction of apoptosis in human HSC2 cells irradiated with 4.1 J/cm^2 broad spectrum light assessed as apoptotic cells at 0.5 uM after 12 hrs of irradiation by annexin V-FITC staining", "type": "functional", "how_it_was_run": "as §1"}, "HSC-2 [24]": {"system": "HSC-2", "assay": "Cell cycle arrest in human HSC2 cells irradiated with 4.1 J/cm^2 broad spectrum light assessed as accumulation at G2/M phase at 0.25 uM after 2 hrs by flow cytometry relative to control", "type": "functional", "how_it_was_run": "as §2"}, "HSC-2 [25]": {"system": "HSC-2", "assay": "Cell cycle arrest in human HSC2 cells irradiated with 4.1 J/cm^2 broad spectrum light assessed as accumulation at G1 phase at 0.25 uM after 8 hrs by flow cytometry relative to control", "type": "functional", "how_it_was_run": "as §2"}, "HSC-2 [26]": {"system": "HSC-2", "assay": "Cell cycle arrest in human HSC2 cells irradiated with 4.1 J/cm^2 broad spectrum light assessed as accumulation at G2/M phase at 0.25 uM after 4 hrs by flow cytometry relative to control", "type": "functional", "how_it_was_run": "as §2"}, "[27]": {"assay": "Cytotoxicity against human HK1 cells after 24 hrs by MTT assay", "type": "functional, cell-based", "conditions": "HK-1, 24 h", "how_it_was_run": "as §3"}, "HSC-2 [28]": {"system": "HSC-2", "assay": "Phototoxicity against human HSC2 cells irradiated with 4.1 J/cm^2 broad spectrum light treated 2 hrs before irradiation measured after 24 hrs by MTT assay", "type": "functional, cell-based", "conditions": "HSC-2, light or radiation study", "how_it_was_run": "as §3"}},
  "data": [
    {"smiles": "CC1=C(I)C(C)=[N+]2C1=C(CCC(=O)O)c1c(C)c(I)c(C)n1[B-]2(F)F", "values": [
      {"measurement": "viability at 0.5 µM", "setting": "HSC-2 [1]", "result": 52.6, "unit": "%"},
      {"measurement": "Activity", "setting": "HSC-2 [2]", "result": 3.8, "unit": "%"},
      {"measurement": "viability at 0.5 µM", "setting": "HSC-2 [3]", "result": 79.3, "unit": "%"},
      {"measurement": "IC50", "setting": "HL-60 [4]", "result": 0.045, "unit": "µM"},
      {"measurement": "IC50", "setting": "HL-60 [5]", "result": "> 100", "unit": "µM"},
      {"measurement": "Activity", "setting": "HSC-2 [6]", "result": 26, "unit": "%"},
      {"measurement": "viability at 0.5 µM", "setting": "HSC-2 [7]", "result": 91.3, "unit": "%"},
      {"measurement": "Activity", "setting": "HSC-2 [8]", "result": 3, "unit": "%"},
      {"measurement": "IC50", "setting": "HSC-2 [9]", "result": "> 100", "unit": "µM"},
      {"measurement": "Activity", "setting": "HSC-2 [10]", "result": 44.1, "unit": "%"},
      {"measurement": "viability at 0.5 µM", "setting": "HSC-2 [11]", "result": 97, "unit": "%"},
      {"measurement": "Activity", "setting": "HSC-2 [12]", "result": 3.9, "unit": "%"},
      {"measurement": "Activity", "setting": "HSC-2 [13]", "result": 55.5, "unit": "%"},
      {"measurement": "Drug uptake", "setting": "[14]", "result": "Active"},
      {"measurement": "Activity", "setting": "HSC-2 [15]", "result": 47.4, "unit": "%"},
      {"measurement": "Activity", "setting": "HSC-2 [16]", "result": 10.6, "unit": "%"},
      {"measurement": "viability at 0.5 µM", "setting": "HSC-2 [17]", "result": 10.1, "unit": "%"},
      {"measurement": "Activity", "setting": "HSC-2 [18]", "result": 3.7, "unit": "%"},
      {"measurement": "Activity", "setting": "HSC-2 [19]", "result": 46.3, "unit": "%"},
      {"measurement": "Drug uptake", "setting": "[20]", "result": "Active"},
      {"measurement": "Activity", "setting": "HSC-2 [21]", "result": 55.2, "unit": "%"},
      {"measurement": "Drug uptake", "setting": "[22]", "result": "Active"},
      {"measurement": "Activity", "setting": "HSC-2 [23]", "result": 20.7, "unit": "%"},
      {"measurement": "Activity", "setting": "HSC-2 [24]", "result": 39.8, "unit": "%"},
      {"measurement": "Activity", "setting": "HSC-2 [25]", "result": 30.3, "unit": "%"},
      {"measurement": "Activity", "setting": "HSC-2 [26]", "result": 48.4, "unit": "%"},
      {"measurement": "IC50", "setting": "[27]", "result": 55.8, "unit": "µM"},
      {"measurement": "IC50", "setting": "HSC-2 [28]", "result": 0.1, "unit": "µM"}
    ]}
  ]
}
